Most compounds without a hit are left out; they make up all but 5.9% or so of the library.
Pf Dd2 inh = P. falciparum Dd2 growth inhibition | SYBR Green, 72 h; stronger effect = lower value | activity change, % at 10 µM | 2.3% of 94,000 active; in the data active = activity change below about -80%; inconclusive = no clear call, values can overlap the other calls
IDH1 mut inh = inhibitors of human IDH1 R132H. O75874. IDH1 R132H reductase, diaphorase/resazurin fluorescence, 60 min. inhibition, % at 10 µM. 0.18% of 70,000 active; in the data active = inhibition above about 34%; inconclusive = no clear call, values can overlap the other calls; inactive = below about 11%;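 note: 0% = DMSO and 100% = no enzyme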
GASC1 inh = inhibitors of human demethylase GASC-1 KDM4C; Q9H3R0; inhibition, % at 12.5 µM; GST-KDM4C 2-372, H3K9me3 peptide, LANCE TR-FRET; 0.15% of 96,000 active;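 active = mean replicate inhibition above about 25%, with at least 55% of replicates also reaching it, limit read from the data, passing the limit was not always enough; inconclusive = only one of those two conditions met; inactive = neither condition met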
Target sequence (Q9H3R0 2-372 limits assumed): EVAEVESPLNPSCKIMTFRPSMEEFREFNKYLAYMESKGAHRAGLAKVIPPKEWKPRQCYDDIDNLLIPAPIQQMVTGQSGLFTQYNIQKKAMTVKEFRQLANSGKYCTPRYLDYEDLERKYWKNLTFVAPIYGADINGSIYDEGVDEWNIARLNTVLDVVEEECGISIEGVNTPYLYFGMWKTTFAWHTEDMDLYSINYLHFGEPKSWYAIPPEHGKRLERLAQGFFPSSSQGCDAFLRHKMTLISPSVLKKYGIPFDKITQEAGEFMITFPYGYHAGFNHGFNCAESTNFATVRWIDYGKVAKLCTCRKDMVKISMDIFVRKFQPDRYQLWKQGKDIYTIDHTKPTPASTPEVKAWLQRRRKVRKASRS
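Assay system: GST-GASC-1 enzyme fragment 2-372 | Amount: 10 nM enzyme | Medium: HEPES buffer, pH 7.5, plus ascorbate | Reagent: H3K9me3 peptide substrate, Fe(II), 2-oxoglutarate | Doses: Single-point compound screen | Incubation: 30 min demethylation and 1 h detection at room temperature | Measured by: LANCE TR-FRET, excitation 340 nm, emissions 618 and 671 nm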
T cruzi growth-1 = blocks T. cruzi growth in NIH3T3 culture; T. cruzi beta-gal in NIH3T3, GalScreen luminescence, 90 h; inhibition, % at 8.34 µM; 5.9% of 77,000 active; AID 624255;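 active = mean inhibition above about 93%, with at least 55% of replicates each passing it, limit read from the data, passing the limit was not always enough; inconclusive = only one of those two conditions holds; inactive = neither condition holds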
T cruzi growth-2 = Trypanosoma cruzi proliferation inhibition | shares compounds with T cruzi growth-1 | inhibition, % at 8.35 µM | 72% of 5,600 active | T. cruzi beta-gal in NIH3T3, GalScreen luminescence, 90 h;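 active = mean replicate inhibition above about 95% and at least 55% of replicates individually reaching it, limit read from the data; inconclusive = only one of the two criteria is met; inactive = neither criterion is met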
T cruzi growth-3 = inhibitors of T. cruzi proliferation. shares compounds with T cruzi growth-1. T. cruzi beta-gal in NIH3T3, GalScreen luminescence, 90 h. inhibition, % at 2.09 µM. 21% of 5,600 active. AID 651740;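 active = mean inhibition above about 95%, with at least 55% of replicates also reaching it, limit read from the data; inconclusive = meets just one of the two conditions; inactive = meets neither condition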;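 note: plate controls were neutral control median for no effect and positive control median for full effect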
3T3 cytotox = kills mouse NIH/3T3 fibroblasts; shares compounds with T cruzi growth-1; NIH/3T3 viability, CellTiter-Glo ATP luminescence, 90 h; cytotoxicity (signal decrease), % at 8.35 µM; 14% of 5,600 active; AID 651742;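 active = mean signal decrease across replicates above about 35% based on untreated-well scatter, with enough replicates individually passing, limit read from the data; inconclusive = no rule stated though some were filed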;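 note: 0% = median of neutral control wells and 100% = median of positive control wells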
NIH3T3 tox 2 = kills mouse NIH/3T3 fibroblasts; shares compounds with T cruzi growth-1; NIH/3T3 viability, CellTiter-Glo ATP luminescence, 90 h; inhibition, % at 24.9 µM; 56% of 5,600 active;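 active = mean loss of cell viability signal at or above a set limit, and enough replicates individually reaching it; inconclusive = meets only the mean limit or only the replicate share; inactive = meets neither condition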;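 note: 0% = median of neutral control wells and 100% = median of positive control wells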
* hit, by the source's call; ? = inconclusive; . = no result shown.

SMILES	Pf Dd2 inh	IDH1 mut inh	GASC1 inh	T cruzi growth-1	T cruzi growth-2	T cruzi growth-3	3T3 cytotox	NIH3T3 tox 2
COc1ccc2c3c([nH]c2c1)[C@H](CO)N(Cc1ccccc1F)CC31CN(C(=O)C2CCOCC2)C1	-55.7	.	0.0	.	.	.	.	.
CCc1cnc(N2[C@@H](C#N)[C@H](c3ccc(C#Cc4ccccc4F)cc3)[C@@H]2CO)s1	-44.3	.	-1.3	110.1*	105.1*	94.3	10.7	1.6
CCS(=O)(=O)N1[C@H](C#N)[C@@H](c2ccc(-c3cccc(F)c3)cc2)[C@@H]1CO	24.2	.	-2.5	4.6	.	.	.	.
O=C(CSc1ncc(-c2ccccc2)nn1)Nc1ccc(I)cc1	.	0.2	.	.	.	.	.	.
COc1ccc(-c2ccc([C@@H]3[C@H](CO)N4CCCCN(S(=O)(=O)c5cccs5)C[C@@H]34)cc2)cc1	-50.9	.	-1.1	91.5	.	.	.	.
C[C@@H]1CCCCO[C@H](CN(C)S(=O)(=O)c2ccc(Cl)cc2)[C@@H](C)CN([C@@H](C)CO)C(=O)c2cc(NC(=O)C3CCCCC3)ccc2O1	-81.4*	1.5	-0.1	108.1*	111.5*	?	7.1	-21.2
Cc1ccc(S(=O)(=O)N2CC[C@@H]3[C@H]2c2cc(-c4ccccc4F)ccc2N[C@@H]3CO)cc1	8.9	.	0.4	?	99.0*	75.7	37.9*	100.5*
COc1ccc(NC(=O)N2CCCCN3[C@@H](CO)[C@H](c4ccc(C5=CCCC5)cc4)[C@@H]3C2)cc1	-32.3	.	.	84.0	.	.	.	.
Cn1cnc(S(=O)(=O)N2CC[C@@H]3[C@H]2c2cc(-c4ccccc4)ccc2N[C@@H]3CO)c1	0.4	.	-1.3	?	110.5*	?	-22.2	6.3
Nc1cc(N)nc(SCC(=O)c2ccc(F)cc2)n1	.	2.6	.	.	.	.	.	.
Cc1ccc(-c2ccc([C@H]3[C@H]4CN(C(=O)Nc5cccc(F)c5)CCCCN4[C@H]3CO)cc2)cc1	14.5	.	-2.0	72.1	.	.	.	.
C[C@@H]1CCCCO[C@@H](CN(C)C(=O)C2CCCCC2)[C@@H](C)CN([C@@H](C)CO)C(=O)c2cc(NC(=O)Nc3ccc(C(F)(F)F)cc3)ccc2O1	?	.	-0.2	120.2*	95.9*	116.9*	38.1*	64.1*
C[C@@H]1CN([C@H](C)CO)S(=O)(=O)c2ccc(C3=CCCCC3)cc2O[C@@H]1CN(C)Cc1ccncc1	-15.5	15.3	1.8	109.8*	99.9*	85.1	29.1	67.2*
C[C@@H]1CN([C@H](C)CO)S(=O)(=O)c2ccc(C#CCN(C)C)cc2O[C@H]1CN(C)Cc1ccncc1	-36.2	1.8	5.2	101.2*	107.4*	105.1*	45.4*	57.8*
CCOc1ccc(NC(=O)N(Cc2cn(C)c3ccccc23)C2CCCCC2)cc1	.	-0.4	.	.	.	.	.	.
CCn1c(SCC(=O)Nc2cccc(Cl)c2C)nnc1-c1ccc(Br)cc1	.	-0.3	.	.	.	.	.	.
CCN1[C@@H]2Cn3c(ccc(C4=CCCC4)c3=O)[C@H]1[C@@H](C(=O)NCc1ccccn1)[C@@H]2CO	-3.8	.	0.5	98.8*	8.8	-9.2	-13.6	-7.0
COCC(=O)N1CC[C@H]2[C@@H]1c1cc(-c3cccc(OC)c3)ccc1N(C)[C@H]2CO	8.4	.	1.7	101.0*	107.9*	78.5	3.5	-6.6
C[C@@H]1CN([C@@H](C)CO)S(=O)(=O)c2ccc(Br)cc2O[C@H]1CN(C)S(=O)(=O)c1cccc(F)c1	-1.2	.	-1.6	106.6*	111.2*	30.2	28.0	67.6*
COCC#Cc1ccc2c(c1)O[C@@H](CN(C)CC1CCCCC1)[C@H](C)CN([C@@H](C)CO)S2(=O)=O	-54.1	0.1	2.5	?	102.7*	90.3	?	105.0*
C[C@H](CO)N1C[C@H](C)[C@H](CN(C)C(=O)Cc2ccccc2)OCc2ccccc2-c2c(n(C)c3ccccc23)C1=O	-72.9	-0.3	-0.7	2.9	.	.	.	.
COc1cccc2cc(-c3nnc(SCC(=O)Nc4cccc(Br)c4)n3C)oc12	.	0.1	.	.	.	.	.	.
CNC[C@@H]1Oc2cc(C#Cc3ccccc3)ccc2S(=O)(=O)N([C@@H](C)CO)C[C@H]1C	-69.7	-0.7	-2.4	.	.	.	.	.
CCCN(C)C[C@@H]1Oc2cc(C#Cc3ccccc3F)ccc2S(=O)(=O)N([C@@H](C)CO)C[C@@H]1C	-76.0	-0.4	-0.3	?	111.8*	88.6	23.3	105.7*
C[C@@H]1CN([C@H](C)CO)C(=O)c2cccc(NC(=O)c3nc4ccccc4s3)c2O[C@@H]1CN(C)C(=O)Nc1ccc(C(F)(F)F)cc1	-65.2	.	-1.4	79.8	.	.	.	.
SMILES	Pf Dd2 inh	IDH1 mut inh	GASC1 inh	T cruzi growth-1	T cruzi growth-2	T cruzi growth-3	3T3 cytotox	NIH3T3 tox 2
O=S(=O)(NCc1cccnc1)c1ccc(C2CCCCC2)cc1	.	-0.7	.	.	.	.	.	.
C[C@@H]1CN([C@H](C)CO)C(=O)c2cc(NC(=O)Nc3ccc(C(F)(F)F)cc3)ccc2O[C@@H](C)CCCCO[C@@H]1CN(C)Cc1ccc2c(c1)OCO2	-59.9	.	1.4	?	93.5	120.0*	?	102.4*
C[C@@H]1CCCCO[C@H](CN(C)Cc2ccc(Cl)c(Cl)c2)[C@@H](C)CN([C@@H](C)CO)C(=O)c2cc(NC(=O)Nc3cccc4ccccc34)ccc2O1	-90.5*	.	-0.2	125.0*	100.5*	116.4*	17.9	-2.9
C[C@H]1CN([C@@H](C)CO)C(=O)c2cc(C#Cc3ccccc3)cnc2O[C@@H]1CN(C)CC1CCOCC1	-1.7	-0.7	1.3	13.9	.	.	.	.
Cc1ccc(S(=O)(=O)N(C)C[C@H]2OCCCC[C@@H](C)Oc3ccc(NC(=O)Nc4ccc5c(c4)OCO5)cc3C(=O)N([C@@H](C)CO)C[C@H]2C)cc1	-69.9	0.9	0.0	.	.	.	.	.
Cc1noc(C)c1S(=O)(=O)Nc1ccc2c(c1)C(=O)N([C@@H](C)CO)C[C@H](C)[C@@H](CN(C)Cc1ccc(C(F)(F)F)cc1)OCCCC[C@@H](C)O2	-7.9	3.8	1.9	98.0*	?	?	18.3	105.1*
O=C(NCc1ccc(F)cc1)[C@H]1[C@H](CO)[C@H]2Cn3c(ccc(C4=CCCCC4)c3=O)[C@@H]1N2	.	.	-3.1	-132.1	.	.	.	.
C/C=C/c1ccc2c(c1)O[C@@H](CN(C)C(=O)c1cccc(F)c1)[C@@H](C)CN([C@@H](C)CO)S2(=O)=O	-58.1	-0.7	-1.6	?	86.4	31.5	13.4	?
C[C@H](CO)N1C[C@H](C)[C@@H](CN(C)Cc2ccc(C(F)(F)F)cc2)Oc2ccc(NC(=O)Nc3cccc4ccccc34)cc2C1=O	10.7	.	-0.6	100.1*	107.2*	59.9	23.5	11.6
C[C@H]1CN([C@@H](C)CO)S(=O)(=O)c2ccc(C#Cc3cccc(F)c3)cc2O[C@@H]1CN(C)S(=O)(=O)c1ccccc1F	-69.1	0.4	-0.4	104.1*	103.9*	102.7*	23.0	60.0*
C[C@@H]1CN([C@H](C)CO)C(=O)c2c(c3ccccc3n2C)-c2ccccc2CO[C@@H]1CN(C)C	-20.6	-0.5	-0.2	?	-16.0	-9.9	-17.9	1.4
CC1(C)Cc2nc(-c3ccccc3)nc(SCC(=O)Nc3cccc(C(F)(F)F)c3)c2CO1	.	0.2	.	.	.	.	.	.
COC(=O)c1c(NC(=S)Nc2ccc(S(=O)(=O)N3CCOCC3)cc2)sc2c1CCC(C)C2 (stereo not drawn)	.	-0.1	.	.	.	.	.	.
O=C(C[C@H]1CC[C@H](NC(=O)Nc2ccc(C(F)(F)F)cc2)[C@@H](CO)O1)NCc1cc(F)cc(F)c1	-38.5	-0.3	-1.8	103.3*	76.8	-24.1	-7.0	9.7
